This note sets out measurements from ChEMBL document CHEMBL1275269, “Cyclization of some carbothioamide derivatives containing antipyrine and triazole moieties and investigation of their antimicrobial activities” (2010).

SMILES strings stand for the structures. Active and inactive are the calls of the source. The calls are words filed in the database; no cut-off is given here.

One test deals with Enterococcus faecalis. Briefly: Antibacterial activity against Enterococcus faecalis ATCC 29212 after 18 hrs by agar-well diffusion method. On IZ: test concentration or dose not given here. It is filed as functional. In outline: (§1)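 Microorganisms flood-inoculated onto the surface of Mueller-Hinton agar or Sabouraud dextrose agar, then dried. 5 mm diameter wells cut into the agar with a sterile cork-borer.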
On the technique in general: A growth-free zone around the sample is the usual read-out of agar diffusion tests.

For the next test, the system named is Pseudomonas aeruginosa. Briefly: Antibacterial activity against Pseudomonas aeruginosa ATCC 43288 after 18 hrs by agar-well diffusion method. On IZ: test concentration or dose not given here. It is filed as functional. The method in brief: as §1
In a further test the test system is Klebsiella aerogenes. The test can be described thus: Antibacterial activity against Enterobacter aerogenes ATCC 13048 after 18 hrs by agar-well diffusion method. On IZ: test concentration or dose not given here. It is filed as functional. In outline: as §1
Test [1] concerns Yersinia pseudotuberculosis. The test can be described thus: Antibacterial activity against Yersinia pseudotuberculosis ATCC 911 after 18 hrs by agar-well diffusion method. It is filed as functional. In outline: (§2)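 Organisms flood-inoculated onto the agar surface and dried. Five-millimetre wells were cut with a sterile cork-borer, and test substance was delivered into each well.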

The subject of a further test is Aspergillus niger. The test can be described thus: Antifungal activity against Aspergillus niger RSKK 4017 after 18 hrs by agar-well diffusion method. It is filed as functional, organism-based. The method in brief:
as §1

In another test the test system is Escherichia coli. The test can be described thus: Antibacterial activity against Escherichia coli ATCC 25922 after 18 hrs by agar-well diffusion method. On IZ: test concentration or dose not given here. It is filed as functional. In outline: as §1
The test system of test [2] is Mycolicibacterium smegmatis. Briefly: Antibacterial activity against Mycobacterium smegmatis ATCC 607 after 18 hrs by agar-well diffusion method. On IZ: test concentration or dose not given here. It is filed as functional. The method in brief: as §1
In another test the test system is Bacillus cereus. Briefly: Antibacterial activity against Bacillus cereus 702 after 18 hrs by agar-well diffusion method. On IZ: test concentration or dose not given here. It is filed as functional. In outline:
as §1

A further test concerns Saccharomyces cerevisiae. Briefly: Antifungal activity against Saccharomyces cerevisiae RSKK 251 after 18 hrs by agar-well diffusion method. It is filed as functional. The method in brief:
as §2

The subject of another test is Staphylococcus aureus. The test can be described thus: Antibacterial activity against Staphylococcus aureus ATCC 25923 after 18 hrs by agar-well diffusion method. On IZ: test concentration or dose not given here. It is filed as functional. The method in brief: as §1
The next test concerns Candida tropicalis. The test can be described thus: Antifungal activity against Candida tropicalis ATCC 13803 after 18 hrs by agar-well diffusion method. It is filed as functional. In outline:
(§3)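 Yeast flood-inoculated onto Sabouraud dextrose agar and dried. Five-millimetre wells were cut with a sterile cork-borer, and test substance was delivered into each well.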

A further test concerns Candida albicans. Briefly: Antifungal activity against Candida albicans ATCC 60193 after 18 hrs by agar-well diffusion method. It is filed as functional. In outline:
as §3

For `Cc1c(-n2c(Cc3ccc(Cl)cc3)nn(Cc3nnc(NCc4ccccc4)s3)c2=O)c(=O)n(-c2ccccc2)n1C`, the result with Enterococcus faecalis, in the test with Aspergillus niger, in the test with Bacillus cereus, in the test with Saccharomyces cerevisiae, in the test on Staphylococcus aureus and in the test with Candida tropicalis was Active. Besides, in the test with Candida albicans, the result was Active. Besides, the “inhibition zone (IZ)” value in the test on Pseudomonas aeruginosa was determined as 30 mm; in the test with Klebsiella aerogenes, 25 mm; in [1], 25 mm; in the test on Escherichia coli it was 25 mm; in test [2], 25 mm.
Regarding `Cc1c(-n2c(Cc3ccc(Cl)cc3)nn(Cc3nnc(S)n3-c3ccccc3)c2=O)c(=O)n(-c2ccccc2)n1C`, the “inhibition zone (IZ)” value with Enterococcus faecalis was found to be 20 mm; in the test on Pseudomonas aeruginosa, 30 mm; in the test on Klebsiella aerogenes, 25 mm; in test [1] it was 30 mm; with Escherichia coli, 25 mm; in test [2], 34 mm. For the same compound, the “inhibition zone (IZ)” value with Bacillus cereus turned out to be 30 mm; in the test with Staphylococcus aureus it was 25 mm. For the same compound, the outcome with Aspergillus niger, in the test on Saccharomyces cerevisiae, in the test on Candida tropicalis and with Candida albicans was Active.
As to `OC(Cn1cncn1)(Cn1cncn1)c1ccc(F)cc1F` [FLUCONAZOLE], the results for the “inhibition zone (IZ)” value in the test with Saccharomyces cerevisiae, in the test on Candida tropicalis and in the test on Candida albicans were over 25 mm, 25 mm and 25 mm, respectively.
`Cc1c(-n2c(Cc3ccc(Cl)cc3)nn(Cc3nnc(Nc4ccc(F)cc4)s3)c2=O)c(=O)n(-c2ccccc2)n1C`: the outcome in the test with Enterococcus faecalis, in the test on Aspergillus niger, in the test with Bacillus cereus, in the test on Saccharomyces cerevisiae, in the test on Staphylococcus aureus and in the test with Candida tropicalis was Active. In addition, in the test on Candida albicans, the result was Active. Also, the “inhibition zone (IZ)” value with Pseudomonas aeruginosa is 20 mm; in the test with Klebsiella aerogenes, 25 mm; in [1], 25 mm; in the test on Escherichia coli, 20 mm; in [2], 25 mm.
In the case of `Cc1c(-n2c(Cc3ccc(Cl)cc3)nn(CC(=O)NNC(=S)Nc3ccccc3)c2=O)c(=O)n(-c2ccccc2)n1C`, the “inhibition zone (IZ)” value is given as 8 mm in the test on Enterococcus faecalis; 8 mm in the test with Pseudomonas aeruginosa; 8 mm in test [1]; 10 mm in the test with Escherichia coli; 10 mm in [2]; 10 mm with Bacillus cereus. Also, the “inhibition zone (IZ)” value in the test on Staphylococcus aureus was determined as 8 mm. Further, the result in the test with Klebsiella aerogenes, in the test with Aspergillus niger, in the test on Saccharomyces cerevisiae, in the test on Candida tropicalis and in the test with Candida albicans was Active.
Turning to `Cc1c(-n2c(Cc3ccc(Cl)cc3)nn(Cc3nnc(S)n3-c3ccc(F)cc3)c2=O)c(=O)n(-c2ccccc2)n1C`, the “inhibition zone (IZ)” value with Enterococcus faecalis is given as 28 mm; with Pseudomonas aeruginosa it was 28 mm; in the test on Klebsiella aerogenes it was 30 mm; in [1], 30 mm; in the test on Escherichia coli it was 35 mm; in test [2] it was 30 mm. Besides, the “inhibition zone (IZ)” value with Bacillus cereus and in the test on Staphylococcus aureus was 30 mm throughout. Besides, the result in the test on Aspergillus niger, in the test with Saccharomyces cerevisiae, in the test with Candida tropicalis and with Candida albicans was Active.
With `Cc1c(-n2c(Cc3ccc(Cl)cc3)nn(CC(=O)NNC(=S)NCc3ccccc3)c2=O)c(=O)n(-c2ccccc2)n1C`, the “inhibition zone (IZ)” value with Enterococcus faecalis is 8 mm; with Pseudomonas aeruginosa, 10 mm; in the test on Klebsiella aerogenes it was 10 mm; in test [1] it was 10 mm; in the test on Escherichia coli it was 15 mm; in test [2] it was 15 mm. The “inhibition zone (IZ)” value in the test on Bacillus cereus and with Staphylococcus aureus was 10 mm throughout. In addition, the result with Aspergillus niger, in the test on Saccharomyces cerevisiae, in the test on Candida tropicalis and in the test with Candida albicans was Active.
As for `Cc1c(-n2c(Cc3ccc(Cl)cc3)n[nH]c2=O)c(=O)n(-c2ccccc2)n1C`, the outcome (in the test on Enterococcus faecalis; with Pseudomonas aeruginosa; in the test with Klebsiella aerogenes; in [1]; in the test on Aspergillus niger; in the test on Escherichia coli) was Active. Besides, the outcome (in test [2]; with Bacillus cereus; in the test with Saccharomyces cerevisiae; with Staphylococcus aureus; in the test with Candida tropicalis; in the test on Candida albicans) was Active.
Turning to `CC1(C)S[C@@H]2[C@H](NC(=O)[C@H](N)c3ccccc3)C(=O)N2[C@H]1C(=O)O` [AMPICILLIN], the “inhibition zone (IZ)” value in the test on Enterococcus faecalis was determined as 10 mm; in the test on Pseudomonas aeruginosa it was 18 mm; in the test with Klebsiella aerogenes, 10 mm; in test [1], 18 mm; with Escherichia coli, 10 mm; in the test with Bacillus cereus, 15 mm. For the same compound, the “inhibition zone (IZ)” value in the test with Staphylococcus aureus came out at 35 mm.
Consider `Cc1c(-n2c(Cc3ccc(Cl)cc3)nn(Cc3nnc(S)n3Cc3ccccc3)c2=O)c(=O)n(-c2ccccc2)n1C`, for which the “inhibition zone (IZ)” value with Enterococcus faecalis is recorded as 28 mm; in the test on Pseudomonas aeruginosa it was 30 mm; in the test with Klebsiella aerogenes it was 30 mm; in test [1] it was 30 mm; with Escherichia coli it was 35 mm; in test [2] it was 33 mm. Also, the “inhibition zone (IZ)” value in the test on Bacillus cereus and in the test on Staphylococcus aureus was 30 mm throughout. The result in the test on Aspergillus niger, in the test on Saccharomyces cerevisiae, in the test with Candida tropicalis and in the test on Candida albicans was Active.
Regarding `Cc1c(-n2c(Cc3ccc(Cl)cc3)nn(CC(=O)N/N=c3/scc(-c4ccc(Cl)cc4)n3-c3ccccc3)c2=O)c(=O)n(-c2ccccc2)n1C`, the outcome in the test with Enterococcus faecalis, in the test on Pseudomonas aeruginosa, in the test on Klebsiella aerogenes, in the test with Aspergillus niger, in the test with Bacillus cereus and in the test on Saccharomyces cerevisiae was Active. The result in the test with Staphylococcus aureus, in the test on Candida tropicalis and in the test with Candida albicans was Active. Also, the figures for the “inhibition zone (IZ)” value (in test [1]; with Escherichia coli; in [2]) were 12 mm, 15 mm and 10 mm, respectively.
On to `Cc1c(-n2c(Cc3ccc(Cl)cc3)nn(CC(=O)NN)c2=O)c(=O)n(-c2ccccc2)n1C`, for which the result (in the test with Enterococcus faecalis; with Pseudomonas aeruginosa; in the test on Klebsiella aerogenes; in test [1]; with Aspergillus niger; in the test with Escherichia coli) was Active. In addition, the result (in test [2]; in the test with Bacillus cereus; in the test on Saccharomyces cerevisiae; with Staphylococcus aureus; in the test with Candida tropicalis; in the test with Candida albicans) was Active.
Turning to `CCOC(=O)Cn1nc(Cc2ccc(Cl)cc2)n(-c2c(C)n(C)n(-c3ccccc3)c2=O)c1=O`, the outcome (in the test on Enterococcus faecalis; in the test with Pseudomonas aeruginosa; with Klebsiella aerogenes; in test [1]; in the test with Aspergillus niger; in the test on Escherichia coli) was Active. The result (in [2]; in the test on Bacillus cereus; with Saccharomyces cerevisiae; in the test on Staphylococcus aureus; in the test with Candida tropicalis; with Candida albicans) was Active.
On to `Cc1c(-n2c(Cc3ccc(Cl)cc3)nn(Cc3nnc(Nc4ccccc4)s3)c2=O)c(=O)n(-c2ccccc2)n1C`, for which the result in the test with Enterococcus faecalis, in the test on Aspergillus niger, with Bacillus cereus, with Saccharomyces cerevisiae, in the test with Staphylococcus aureus and in the test with Candida tropicalis was Active. Also, the result with Candida albicans was Active. The “inhibition zone (IZ)” value in the test on Pseudomonas aeruginosa is listed as 35 mm; in the test on Klebsiella aerogenes, 25 mm; in [1] it was 25 mm; in the test on Escherichia coli, 25 mm; in test [2], 25 mm.
Turning to `CN[C@@H]1[C@H](O[C@H]2[C@H](O[C@H]3[C@H](O)[C@@H](O)[C@H](N=C(N)N)[C@@H](O)[C@@H]3N=C(N)N)O[C@@H](C)[C@]2(O)C=O)O[C@@H](CO)[C@H](O)[C@H]1O` [STREPTOMYCIN], the “inhibition zone (IZ)” value in test [2] is listed as 35 mm.
